According to ChEMBL document CHEMBL4321800, “Synthesis, Identification, and Structure-Activity Relationship Analysis of GATA4 and NKX2-5 Protein-Protein Interaction Modulators” (J Med Chem, 2019):
Calls of active or inactive are those of the source. The rule behind the calls is not given here.

Experiments:
Type in all cases: cell-based
[1] = biological target: T1, GATA4/NKX2-5 (Rattus norvegicus) (UniProt P46152+O35767); test: Modulation of GATA4/NKX2-5 protein-protein interaction in neonatal Wistar rat cardiomyocytes harboring -534/+4 bp rat BNP proximal promoter assessed as reduction in hypertrophic response at 30 preincubated for 1 hr followed by hypertrophic agonist endothelin-1 and measured after 24 hrs by luminescence method
Summary of the method: (§1)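 Neonatal ventricular myocytes from 2–3-day-old Wistar rats, 50 000/well, cultured 18–20 h in DMEM/F12 with 10% FBS. Transfected 24 h in serum-free CSFM with pGL3-BNP (−534/+4 promoter, 100 ng/well), Fugene 6 1:3. Compound or 0.1% DMSO added in CSFM, endothelin-1 1 h later, luminescence after 24 h. Mean + SD, n = 3; ANOVA with Tukey or Games–Howell.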

[2] = biological target: Homeobox protein Nkx-2.5 (Mus musculus) (UniProt P42582); test: Inhibition of mouse NKX2-5 expressed in Chlorocebus aethiops COS1 cells harboring 3xHA reporter gene assessed as protein-induced transcriptional activity at 10 uM after 24 hrs by luciferase reporter gene assay relative to control; design: scale not given: the % may be the effect or the level left
Summary of the method: (§2)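 COS-1 cells seeded 14 000/well and grown overnight. Transfection for 6 h in serum- and antibiotic-free medium with pGL3-3xHA reporter (100 ng/well) and pMT2-NKX2-5 (25 ng/well), Fugene 6 1:3. Compound or 0.1% DMSO vehicle for 24 h, then luciferase luminescence. Triplicate wells with Grubbs outlier removal, % of control.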

[3] = biological target: Transcription factor GATA-4 (Mus musculus) (UniProt Q08369); test: Inhibition of mouse GATA4 expressed in Chlorocebus aethiops COS1 cells harboring NP-112 reporter gene assessed as BNP promoter-driven transcriptional activity at 10 uM after 24 hrs by luciferase reporter gene assay relative to control; design: scale not given: the % may be the effect or the level left
Summary of the method: (§3)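 GATA reporter assay: COS-1 cells (14 000/well, overnight) transfected 6 h serum/antibiotic-free with NP-112 reporter (tandem GATA sites plus rat BNP minimal promoter, 100 ng/well) and pMT2-GATA4 (25 ng/well), Fugene 6 1:3. Treated 24 h with compound or 0.1% DMSO. Luminescence read; triplicates, Grubbs outliers removed, % of control.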

[4] = biological target: T2, GATA4/NKX2-5 (Mus musculus) (UniProt Q08369+P42582); test: Inhibition of mouse GATA4/mouse NKX2-5 protein-protein interaction expressed in Chlorocebus aethiops COS1 cells harboring 3xHA reporter gene assessed as transcriptional synergy at 10 uM after 24 hrs by luciferase reporter gene assay relative to control; design: scale not given: the % may be the effect or the level left
Summary of the method: (§4)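 COS-1 cells seeded 14 000/well, grown overnight, then transfected for 6 h in serum- and antibiotic-free medium with pGL3-3xHA reporter (three NKX2-5 sites, 100 ng/well) plus pMT2-GATA4 and pMT2-NKX2-5 (total 50 ng/well), Fugene 6 at 1:3 DNA/reagent. Compound or 0.1% DMSO vehicle for 24 h, then luminescence read. Triplicates, Grubbs outliers removed, expressed as % of control.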

[5] = biological target: T1, GATA4/NKX2-5 (Rattus norvegicus); test: (§5) Modulation of GATA4/NKX2-5 protein-protein interaction in neonatal Wistar rat cardiomyocytes harboring -534/+4 bp rat BNP proximal promoter assessed as reduction in BNP-promoter driven activity at 10 to 30 preincubated for 1 hr followed by hypertrophic agonist endothelin-1 and measured after 24 hrs by luminescence method; summary of the method: as §1
[6] = system: COS-1; test: Induction of necrosis in Chlorocebus aethiops COS1 cells assessed as LDH release at 1 to 30 uM after 24 hrs by LDH assay relative to control; settings: cos-1, 24 h
Summary of the method: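 COS-1 cells in DMEM with 10% FBS at 37 °C, 5% CO₂, plated 10 000/well and exposed next day to 1–30 μM for 24 h. Medium samples mixed with NAD, iodonitrotetrazolium, lactate and phenazine methosulfate in 0.2 M Tris-HCl pH 8.2, 30 min at room temperature. Stopped with acetic acid, A490 read and normalized to maximal and spontaneous release.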

[7] = system: COS-1; test: Cytotoxicity against Chlorocebus aethiops COS1 cells assessed as reduction in cell viability at 10 uM after 24 hrs by MTT assay relative to control; settings: cos-1, 24 h
Summary of the method: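 COS-1 cells plated 10 000/well, exposed next day for 24 h (range 1–30 μM). Incubated with 0.5 mg/mL MTT for 2 h at 37 °C, formazan dissolved in DMSO, A550 minus A650 background. Means of 2–3 independent experiments with triplicate wells, % of vehicle-treated cells; toxic if viability fell >10% at 10 μM.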

[8] = system: COS-1; test: Cytotoxicity against Chlorocebus aethiops COS1 cells assessed as reduction in cell viability at 10 uM after 24 hrs by CellTiter-Glo Luminescent Cell Viability assay relative to control; settings: cos-1, 24 h
Summary of the method: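 Intracellular ATP read-out (CellTiter-Glo) in COS-1 cells plated and treated as for MTT, 24 h exposure, doxorubicin as positive control. Plates equilibrated 30 min at room temperature, washed with PBS, reagent added, mixed 2 min, 15 min at room temperature, then luminescence. Mean + SEM of three independent experiments, % of vehicle-treated cells.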

[9] = biological target: Transcription factor GATA-4 (Mus musculus) (UniProt Q08369); test: Modulation of mouse GATA4 expressed in Chlorocebus aethiops COS1 cells harboring NP-112 reporter gene assessed as BNP promoter-driven transcriptional activity at 10 uM after 24 hrs by luciferase reporter gene assay relative to control; summary of the method: as §3
[10] = biological target: Transcription factor GATA-4 (Mus musculus) (UniProt Q08369); test: Enhancement of mouse GATA4 expressed in Chlorocebus aethiops COS1 cells harboring NP-112 reporter gene assessed as BNP promoter-driven transcriptional activity at 10 uM after 24 hrs by luciferase reporter gene assay relative to control; summary of the method: as §3
[11] = biological target: Homeobox protein Nkx-2.5 (Mus musculus) (UniProt P42582); test: Enhancement of mouse NKX2-5 expressed in Chlorocebus aethiops COS1 cells harboring 3xHA reporter gene assessed as protein-induced transcriptional activity at 10 uM after 24 hrs by luciferase reporter gene assay relative to control; summary of the method: as §2
[12] = biological target: T2, GATA4/NKX2-5 (Mus musculus); test: Modulation of mouse GATA4/mouse NKX2-5 protein-protein interaction expressed in Chlorocebus aethiops COS1 cells harboring 3xHA reporter gene assessed as transcriptional synergy at 10 uM after 24 hrs by luciferase reporter gene assay relative to control; summary of the method: as §4
[13] = biological target: Homeobox protein Nkx-2.5 (Mus musculus) (UniProt P42582); test: Modulation of mouse NKX2-5 expressed in Chlorocebus aethiops COS1 cells harboring 3xHA reporter gene assessed as protein-induced transcriptional activity at 10 uM after 24 hrs by luciferase reporter gene assay relative to control; summary of the method: as §2
[14] = biological target: T1, GATA4/NKX2-5 (Rattus norvegicus); test: as §5, with “increase” for “reduction”; summary of the method: as §1
[15] = biological target: T2, GATA4/NKX2-5 (Mus musculus); test: Enhancement of mouse GATA4/mouse NKX2-5 protein-protein interaction expressed in Chlorocebus aethiops COS1 cells harboring 3xHA reporter gene assessed as transcriptional synergy at 10 uM after 24 hrs by luciferase reporter gene assay relative to control; summary of the method: as §4

Chain of Homeobox protein Nkx-2.5 (Mus musculus) (P42582 whole entry): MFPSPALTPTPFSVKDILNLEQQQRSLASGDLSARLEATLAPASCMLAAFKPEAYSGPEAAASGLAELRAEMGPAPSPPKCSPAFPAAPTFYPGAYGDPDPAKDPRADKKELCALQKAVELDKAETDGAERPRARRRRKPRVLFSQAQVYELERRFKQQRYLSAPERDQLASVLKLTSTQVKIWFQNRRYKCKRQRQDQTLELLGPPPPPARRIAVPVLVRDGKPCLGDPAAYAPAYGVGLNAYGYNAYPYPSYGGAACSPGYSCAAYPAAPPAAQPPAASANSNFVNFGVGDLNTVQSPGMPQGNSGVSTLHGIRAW
Chain of Transcription factor GATA-4 (Mus musculus) (Q08369 whole entry): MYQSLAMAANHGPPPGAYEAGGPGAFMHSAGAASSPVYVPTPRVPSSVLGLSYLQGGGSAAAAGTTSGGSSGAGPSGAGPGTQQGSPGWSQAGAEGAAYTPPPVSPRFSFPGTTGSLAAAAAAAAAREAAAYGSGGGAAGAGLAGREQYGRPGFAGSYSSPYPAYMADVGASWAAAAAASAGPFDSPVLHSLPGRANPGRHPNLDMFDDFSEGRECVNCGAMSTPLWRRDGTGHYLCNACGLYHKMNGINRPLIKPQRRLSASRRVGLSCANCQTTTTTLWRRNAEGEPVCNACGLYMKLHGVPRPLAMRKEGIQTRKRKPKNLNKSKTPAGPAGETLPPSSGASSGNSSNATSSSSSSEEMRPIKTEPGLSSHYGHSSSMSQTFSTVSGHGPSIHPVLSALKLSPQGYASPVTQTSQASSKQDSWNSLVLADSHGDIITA

SMILES	Activity [4]	Activity [6]	Activity [7]	Activity [10]	Activity [12]	also measured
CCN(c1ccc(NC(=O)c2cnsc2)cc1)C(C)C	12%	–	–	–	–	Activity [1]: Active; Activity [2]: 11%; Activity [3]: 20%; Activity [5]: Active
CCN(c1ccc(NC(=O)c2c(C)noc2-c2ccccc2)cc1)C(C)C	25%	< 8%	> 10%	–	–	Activity [2]: 31%; Activity [3]: 41%
CCN(CC)c1ccc(NC(=O)c2cnsc2)cc1	27%	< 8%	–	–	–	Activity [8]: Non-Toxic; Activity [9]: 48%; Activity [2]: 16%
CCC(=O)N(Cc1ccc(N(CC)CC)cc1)c1c(-c2ccccc2)noc1C	22%	< 8%	> 10%	–	–	Activity [8]: > 10%; Activity [2]: 34%; Activity [3]: 43%
Cc1cc(-c2onc(C)c2C(=O)Nc2ccc3oc(-c4ccccc4)cc(=O)c3c2)no1	–	–	–	120%	–	Activity [11]: 110%
COc1ccc(-c2cc(NC(=O)c3ccc(C(C)(C)C)cc3)n[nH]2)cc1	–	< 8%	–	–	–	Activity [8]: Non-Toxic; Activity [3]: 40%
CCc1noc(C)c1C(=O)Nc1ccc(N(CC)CC)cc1	–	–	–	140%	100%	Activity [11]: 160%
CCN(CC)c1ccc(NC(=O)c2c(-c3cccc([N+](=O)[O-])c3)noc2C)cc1	–	< 8%	Non-Toxic	–	65%	–
CCN(CC)c1ccc(NC(=O)c2c(-c3ccccc3)noc2C)cc1	–	< 8%	–	–	50%	Activity [8]: > 10%; Activity [9]: 62%; Activity [13]: 49%
CN(C)c1ccc(/N=C/c2c[nH]nc2-c2ccc(F)cc2)cc1	–	–	–	120%	–	Activity [11]: 140%
CCN(CC)c1ccc(NC(=O)c2cc(C)oc2-c2cc(C)on2)cc1	–	–	–	140%	100%	Activity [13]: 110%
Cc1onc(-c2ccccc2)c1COc1ccc(C(=O)OCCC#N)cc1	26%	< 8%	> 10%	–	–	Activity [8]: > 10%; Activity [2]: 29%; Activity [3]: 41%
Cc1onc(-c2ccccc2)c1C(=O)N(C1=NC(C)CS1)c1ccc(Cl)cc1 (stereo unspecified)	–	< 8%	–	220%	–	Activity [8]: Non-Toxic; Activity [14]: Active; Activity [15]: 170%; Activity [11]: 110%
CCN(CC)c1ccc(NC(=O)c2c(C)noc2-c2snnc2C)cc1	24%	< 8%	> 10%	–	–	Activity [9]: 68%; Activity [2]: 21%; Activity [14]: Active
CCN(CC)c1ccc(NC(=O)c2csc(C)c2-c2ccccc2)cc1	–	< 8%	Non-Toxic	–	33%	Activity [9]: 58%; Activity [13]: 39%
CCN(CC)c1ccc(NC(=O)c2cc(C)oc2-c2ccccc2)cc1	–	< 8%	> 10%	–	35%	Activity [9]: 49%; Activity [13]: 37%
CCN(CC)c1ccc(NC(=O)c2cn(C)nc2-c2cc(C)on2)cc1	–	–	–	130%	99%	Activity [13]: 93%
CC(C)c1ccc(NC(=O)c2noc3c2CCc2sccc2-3)cc1	–	–	–	120%	–	Activity [15]: 130%
CCN(CC)c1ccc(NC(=O)c2c(C)noc2-c2ccccc2)cc1	29%	< 8%	> 10%	–	–	Activity [2]: 29%
Cc1onc(-c2ccccc2)c1C(=O)Nc1ccc(C(=O)OCCCC#N)cc1	–	–	–	110%	98%	Activity [13]: 97%
CC(=O)COC(=O)c1ccc(OCc2c(-c3ccccc3)noc2C)cc1	–	< 8%	> 10%	–	37%	Activity [13]: 41%; Activity [3]: 44%
CC(=O)N(Cc1ccc(N(C)C)cc1)c1c(-c2ccccc2)noc1C	28%	< 8%	> 10%	–	–	Activity [3]: 47%
CCN(c1ccc(NC(=O)c2c(C)noc2-c2cc(C)on2)cc1)C(C)C	–	–	–	120%	–	–
CCN(CC)c1ccc(NC(=O)c2cnc3ncccn23)cc1	–	< 8%	–	130%	–	Activity [15]: 140%; Activity [11]: 120%
